# Assay results published in ChEMBL document CHEMBL1926577, “Novel 1,3,4-heterodiazole analogues: synthesis and in-vitro antitumor activity” (2012).
# Columns and labels:
# Format in all cases: functional
# OVCAR-8 = assay: Growth inhibition of human OVCAR8 cells at 10 uM after 48 hrs by coulter counter method; conditions: OVCAR-8, 48 h, read-out: GI
# Method in brief: (§1)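 NCI 60-cell-line panel, single dose. Compound dissolved first in DMSO, then diluted in phosphate-buffered saline so that every final dilution held under 1% DMSO. Duplicate wells received cells at 6 × 10⁴ cells/ml. Controls held PBS/DMSO at the same dilution. Plates were incubated 48 h at 37 °C under 5% CO₂. Cells were then diluted 10-fold in saline and counted on a Coulter counter, with counts corrected for the dilution. Results are given as percent growth inhibition.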
# MCF7 = assay: Growth inhibition of human MCF7 cells at 10 uM after 48 hrs by coulter counter method; conditions: MCF7, 48 h, read-out: GI; method in brief: as §1
# ACHN = assay: Growth inhibition of human ACHN cells at 10 uM after 48 hrs by coulter counter method; conditions: read-out: GI; method in brief: as §1
# MDA-MB-468 = assay: Growth inhibition of human MDA-MB-468 cells at 10 uM after 48 hrs by coulter counter method; conditions: MDA-MB-468, 48 h, read-out: GI; method in brief: as §1
# 786-0 = assay: Growth inhibition of human 786-0 cells at 10 uM after 48 hrs by coulter counter method; conditions: 786-0, 48 h, read-out: GI; method in brief: as §1
# PC-3 = assay: Growth inhibition of human PC3 cells at 10 uM after 48 hrs by coulter counter method; conditions: PC-3, 48 h, read-out: GI; method in brief: as §1
# TK-10 = assay: Growth inhibition of human TK10 cells at 10 uM after 48 hrs by coulter counter method; conditions: TK-10, 48 h, read-out: GI; method in brief: as §1
# UACC-62 = assay: Growth inhibition of human UACC62 cells at 10 uM after 48 hrs by coulter counter method; conditions: UACC-62, 48 h, read-out: GI; method in brief: as §1
# HL-60(TB) = assay: Growth inhibition of human HL-60(TB) cells at 10 uM after 48 hrs by coulter counter method; conditions: HL-60, 48 h, read-out: GI
# Method in brief: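 Single-dose screen on the NCI 60-line panel (leukemia subpanel). Compound is dissolved in DMSO and diluted in PBS, with final DMSO below 1%. Duplicate wells hold 6 × 10⁴ cells/ml at 37 °C, 5% CO₂, for 48 h. Cells are counted by Coulter counter after 10-fold saline dilution. Read-out is percent growth versus PBS/DMSO controls, expressed as % growth inhibition.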
# HT-29 = assay: Growth inhibition of human HT-29 cells at 10 uM after 48 hrs by coulter counter method; conditions: HT-29, 48 h, read-out: GI; method in brief: as §1
# HCT-116 = assay: Growth inhibition of human HCT116 cells at 10 uM after 48 hrs by coulter counter method; conditions: HCT-116, 48 h, read-out: GI; method in brief: as §1
# T47D = assay: Growth inhibition of human T47D cells at 10 uM after 48 hrs by coulter counter method; conditions: read-out: GI; method in brief: as §1
# KM12 = assay: Growth inhibition of human KM12 cells at 10 uM after 48 hrs by coulter counter method; conditions: KM12, 48 h, read-out: GI; method in brief: as §1
# NCI/ADR-RES = assay: Growth inhibition of human NCI/ADR-RES cells at 10 uM after 48 hrs by coulter counter method; conditions: read-out: GI; method in brief: as §1
# A498 = assay: Growth inhibition of human A498 cells at 10 uM after 48 hrs by coulter counter method; conditions: A498, 48 h, read-out: GI; method in brief: as §1
# MOLT-4 = assay: Growth inhibition of human MOLT4 cells at 10 uM after 48 hrs by coulter counter method; conditions: MOLT-4, 48 h, read-out: GI; method in brief: as §1
# K562 = assay: Growth inhibition of human K562 cells at 10 uM after 48 hrs by coulter counter method; conditions: K562, 48 h, read-out: GI; method in brief: as §1
# U-251 = assay: Growth inhibition of human U251 cells at 10 uM after 48 hrs by coulter counter method; conditions: U-251, 48 h, read-out: GI; method in brief: as §1
# BT-549 = assay: Growth inhibition of human BT549 cells at 10 uM after 48 hrs by coulter counter method; conditions: BT-549, 48 h, read-out: GI; method in brief: as §1
# NCI-H226 = assay: Growth inhibition of human NCI-H226 cells at 10 uM after 48 hrs by coulter counter method; conditions: NCI-H226, 48 h, read-out: GI; method in brief: as §1
# SNB-19 = assay: Growth inhibition of human SNB19 cells at 10 uM after 48 hrs by coulter counter method; conditions: SNB-19, 48 h, read-out: GI; method in brief: as §1
# SF-268 = assay: Growth inhibition of human SF268 cells at 10 uM after 48 hrs by coulter counter method; conditions: SF-268, 48 h, read-out: GI; method in brief: as §1
# SK-MEL-28 = assay: Growth inhibition of human SK-MEL-28 cells at 10 uM after 48 hrs by coulter counter method; conditions: SK-MEL-28, 48 h, read-out: GI; method in brief: as §1
# UO-31 = assay: Growth inhibition of human UO31 cells at 10 uM after 48 hrs by coulter counter method; conditions: UO-31, 48 h, read-out: GI; method in brief: as §1
# SK-MEL-5 = assay: Growth inhibition of human SK-MEL-5 cells at 10 uM after 48 hrs by coulter counter method; conditions: SK-MEL-5, 48 h, read-out: GI; method in brief: as §1
# EKVX = assay: Growth inhibition of human EKVX cells at 10 uM after 48 hrs by coulter counter method; conditions: read-out: GI; method in brief: as §1
# CAKI-1 = assay: Growth inhibition of human Caki1 cells at 10 uM after 48 hrs by coulter counter method; conditions: CAKI-1, 48 h, read-out: GI; method in brief: as §1
# IGROV-1 = assay: Growth inhibition of human IGROV1 cells at 10 uM after 48 hrs by coulter counter method; conditions: IGROV-1, 48 h, read-out: GI; method in brief: as §1
# UACC-257 = assay: Growth inhibition of human UACC257 cells at 10 uM after 48 hrs by coulter counter method; conditions: UACC-257, 48 h, read-out: GI; method in brief: as §1
# NCI-H322M = assay: Growth inhibition of human NCI-H322M cells at 10 uM after 48 hrs by coulter counter method; conditions: read-out: GI; method in brief: as §1
# HCT-15 = assay: Growth inhibition of human HCT15 cells at 10 uM after 48 hrs by coulter counter method; conditions: HCT-15, 48 h, read-out: GI; method in brief: as §1
# SR = assay: Growth inhibition of human SR cells at 10 uM after 48 hrs by coulter counter method; conditions: read-out: GI; method in brief: as §1
# NCI-H23 = assay: Growth inhibition of human NCI-H23 cells at 10 uM after 48 hrs by coulter counter method; conditions: NCI-H23, 48 h, read-out: GI; method in brief: as §1
# CCRF-CEM = assay: Growth inhibition of human CCRF-CEM cells at 10 uM after 48 hrs by coulter counter method; conditions: read-out: GI; method in brief: as §1
# SK-MEL-2 = assay: Growth inhibition of human SK-MEL-2 cells at 10 uM after 48 hrs by coulter counter method; conditions: SK-MEL-2, 48 h, read-out: GI; method in brief: as §1
# SF-295 = assay: Growth inhibition of human SF295 cells at 10 uM after 48 hrs by coulter counter method; conditions: SF-295, 48 h, read-out: GI; method in brief: as §1
# SN12C = assay: Growth inhibition of human SN12C cells at 10 uM after 48 hrs by coulter counter method; conditions: read-out: GI; method in brief: as §1
# A549 = assay: Growth inhibition of human A549 cells at 10 uM after 48 hrs by coulter counter method; conditions: A549, 48 h, read-out: GI; method in brief: as §1
# SNB-75 = assay: Growth inhibition of human SNB75 cells at 10 uM after 48 hrs by coulter counter method; conditions: SNB-75, 48 h, read-out: GI; method in brief: as §1
# NCI-H522 = assay: Growth inhibition of human NCI-H522 cells at 10 uM after 48 hrs by coulter counter method; conditions: NCI-H522, 48 h, read-out: GI; method in brief: as §1
# MDA-MB-435 = assay: Growth inhibition of human MDA-MB-435 cells at 10 uM after 48 hrs by coulter counter method; conditions: MDA-MB-435, 48 h, read-out: GI; method in brief: as §1
# LOX IMVI = assay: Growth inhibition of human LOXIMVI cells at 10 uM after 48 hrs by coulter counter method; conditions: read-out: GI; method in brief: as §1
# Malme-3M = assay: Growth inhibition of human MALME-3M cells at 10 uM after 48 hrs by coulter counter method; conditions: read-out: GI; method in brief: as §1
# M14 = assay: Growth inhibition of human M14 cells at 10 uM after 48 hrs by coulter counter method; conditions: M14, 48 h, read-out: GI; method in brief: as §1
structure (smiles),measurement,setting,value
NC1=CC(N)=NC2SC(c3ccc(Cl)cc3)=NN12 (centres undefined),inhibition of growth at 10 µM,OVCAR-8,< 10%
same,inhibition of growth at 10 µM,MCF7,< 10%
same,inhibition of growth at 10 µM,ACHN,< 10%
same,inhibition of growth at 10 µM,MDA-MB-468,< 10%
same,inhibition of growth at 10 µM,786-0,< 10%
same,inhibition of growth at 10 µM,PC-3,14.3%
same,inhibition of growth at 10 µM,TK-10,< 10%
same,inhibition of growth at 10 µM,UACC-62,< 10%
same,inhibition of growth at 10 µM,HL-60(TB),34.1%
same,inhibition of growth at 10 µM,HT-29,11.8%
same,inhibition of growth at 10 µM,HCT-116,< 10%
same,inhibition of growth at 10 µM,T47D,< 10%
same,inhibition of growth at 10 µM,KM12,< 10%
same,inhibition of growth at 10 µM,NCI/ADR-RES,< 10%
same,inhibition of growth at 10 µM,A498,< 10%
same,inhibition of growth at 10 µM,MOLT-4,20.6%
same,inhibition of growth at 10 µM,K562,26.9%
same,inhibition of growth at 10 µM,U-251,< 10%
same,inhibition of growth at 10 µM,BT-549,< 10%
same,inhibition of growth at 10 µM,NCI-H226,13.1%
same,inhibition of growth at 10 µM,SNB-19,< 10%
same,inhibition of growth at 10 µM,SF-268,< 10%
same,inhibition of growth at 10 µM,SK-MEL-28,17.4%
same,inhibition of growth at 10 µM,UO-31,21.9%
same,inhibition of growth at 10 µM,SK-MEL-5,< 10%
same,inhibition of growth at 10 µM,EKVX,< 10%
same,inhibition of growth at 10 µM,CAKI-1,< 10%
same,inhibition of growth at 10 µM,IGROV-1,22.3%
same,inhibition of growth at 10 µM,UACC-257,< 10%
same,inhibition of growth at 10 µM,NCI-H322M,< 10%
same,inhibition of growth at 10 µM,HCT-15,< 10%
same,inhibition of growth at 10 µM,SR,19.9%
same,inhibition of growth at 10 µM,NCI-H23,< 10%
same,inhibition of growth at 10 µM,CCRF-CEM,< 10%
same,inhibition of growth at 10 µM,SK-MEL-2,27.5%
same,inhibition of growth at 10 µM,SF-295,< 10%
same,inhibition of growth at 10 µM,SN12C,< 10%
same,inhibition of growth at 10 µM,A549,< 10%
same,inhibition of growth at 10 µM,SNB-75,< 10%
same,inhibition of growth at 10 µM,NCI-H522,19.9%
same,inhibition of growth at 10 µM,MDA-MB-435,< 10%
same,inhibition of growth at 10 µM,LOX IMVI,< 10%
same,inhibition of growth at 10 µM,Malme-3M,< 10%
same,inhibition of growth at 10 µM,M14,< 10%
